How the values were obtained:
L1210 [1] = test: Inhibition of synthesis of [methyl-14C] thymidine into DNA, in L1210 cells.; format: functional, cell-based, Mus musculus; details: Mus musculus, L1210
Procedure, shortened: (§1)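 Actively growing L1210 cells in vitro. Incorporation of [5-3H]uridine into RNA, or [methyl-14C]thymidine into DNA, compared with untreated cells. IC50 is micromolar drug concentration giving 50% reduction in incorporation rate.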

L1210 [2] = test: Inhibition of synthesis of [5-3H]-uridine into RNA in L1210 cells.; format: functional, cell-based, Mus musculus; details: l1210; procedure, shortened: as §1
L1210 [3] = test: 50% Inhibition of growth of L1210 cells in culture.; format: functional, Mus musculus; details: read-out: ID50 (the source's name)
Procedure, shortened: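 L1210 leukemia cells growing actively in culture; ID50 is drug concentration (nM) giving 50% inhibition of growth relative to untreated L1210 cells.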

P388/ADR [4] = test: Antitumor activity measured as Median survival time in days against P388/ADR, in ip implanted CDF1 mice, treated ip, qd 1-9; format: functional, Mus musculus
Procedure, shortened: (§2)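 P388/ADR leukemia, a P388/S subline made resistant to intercalators, implanted ip in CDF1 mice. Drug given ip daily on days 1-9 at optimal dose. Read-out is median survival time of tumor-bearing mice and %ILS of treated dying animals versus controls. Survivors beyond 60 days are counted; 10 mice per group.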

P388/ADR [5] = test: Antitumor activity measured as %ILS against P388/ADR, in ip implanted CDF1 mice, treated ip, qd 1-9; format: functional, Mus musculus; procedure, shortened: as §2
Mus musculus [6] = test: Antitumor activity measured as median survival time, for iv administration and sc inoculation of B16 melanoma.
B16 = test: In vitro 50% Growth inhibition of sensitive B16 cells.; format: functional, Mus musculus; details: read-out: ID50 (the source's name)
Procedure, shortened: (§3)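 Actively growing tumor cells in vitro (actinomycin-resistant P388/ADR leukemia; sensitive B16 melanoma); ID50 is concentration (nM) needed for 50% growth inhibition.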

Mus musculus [7] = species on record: Mus musculus; test: Antitumor activity measured as optimal dose, against C26 colon carcinoma.; format: functional
Procedure, shortened: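 Primary colon C26 carcinoma cells (trypan blue excluding, 2.5 × 10^5 cells/mouse) implanted in CDF1 mice on day 0. Drug given ip on days 1, 5 and 9 in 0.1 mL 5% v/v Me2SO-saline. Optimal dose in […]; %ILS and 60-day survivors scored.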

Mus musculus [8] = test: Antitumor activity measured as % increase in life span, for ip administration of compound and ip inoculation of B16 melanoma.; format: functional
Procedure, shortened: (§4)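 B16 brei (tumor weight/Hank's balanced salt solution 1:5, 0.2 mL) implanted sc or ip into groups of nine BDF1 mice on day 0. Drug given iv on day 1 (sc tumor) or ip on days 1, 5 and 9 (ip tumor), in 0.1 mL 5% v/v Me2SO-saline. Read-out is median survival time and %ILS versus untreated controls, excluding sixty-day survivors.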

P388/ADR [9] = test: Antitumor activity against P388/ADR, in ip implanted CDF1 mice, treated ip, qd 1-9 measured as optimal dose; format: functional, Mus musculus
Procedure, shortened: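 P388/ADR leukemia implanted ip in CDF1 mice; drugs given ip once daily on days 1-9. Optimal dose recorded alongside median survival time and % increase in median life span of treated dying mice versus controls; survivors counted as >60-day survivors per group of 10.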

Mus musculus [10] = species on record: Mus musculus; test: percent increase in median life time (%ILS) measured in mice bearing leukemia L!210; format: functional
Procedure, shortened: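 CDF1 mice inoculated ip with 10^5 L1210 cells on day 0. Drug given ip on days 1, 5 and 9 at the optimal dose in mg/kg per injection. %ILS is the increase in median life span of treated dying animals versus untreated tumor-bearing mice. Over-60-day survivors are counted; 9 mice per group.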

P388/ADR [11] = test: In vitro 50% Growth inhibition of actinomycin resistant P388/ADR cells; format: functional, Mus musculus; details: read-out: ID50 (the source's name); procedure, shortened: as §3
Mus musculus [12] = test: Antitumor activity measured as % increase in life span, for iv administration of compound and sc inoculation of B16 melanoma.
Mus musculus [13] = test: Antitumor activity measured as median survival time, for ip administration and ip inoculation of B16 melanoma.; format: functional; procedure, shortened: as §4
Mus musculus [14] = species on record: Mus musculus; test: Antitumor activity measured as % increase in life span, against C26 colon carcinoma.; format: functional
Procedure, shortened: (§5)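 C26 primary colon carcinoma cells (trypan blue excluding, 2.5 × 10^5 cells/mouse) implanted in CDF1 mice on day 0. Drug given ip on days 1, 5 and 9 in 0.1 mL 5% v/v Me2SO-saline at optimal dose. Read-out is median survival time; %ILS is drug-treated over control, excluding survivors. Sixty-day survivors are counted.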

P388/ADR [15] = test: Antitumor activity measured as Median survival time in days against P388/ADR, in ip implanted CDF1 mice, qd 1-9; format: functional, Mus musculus; procedure, shortened: as §2
Mus musculus [16] = species on record: Mus musculus; test: Antitumor activity measured as median survival time, against C26 colon carcinoma.; format: functional; procedure, shortened: as §5
P388/ADR [17] = test: Antitumor activity measured as %ILS against P388/ADR, in ip implanted CDF1 mice, qd 1-9; format: functional, Mus musculus; procedure, shortened: as §2
Mus musculus [18] = species on record: Mus musculus; test: Antitumor activity measured as optimal dose, for B16 melanoma.
L1210 [19] = test: Optimal dose per injection, administered ip on days 1, 5, and 9, ip inoculation with 10E5 L1210 cells per CDF1 mouse on day 0.; format: functional
Procedure, shortened: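 CDF1 mice inoculated ip with 10^5 L1210 cells on day 0; drugs given ip on days 1, 5 and 9. Optimal dose in mg/kg per injection. %ILS is increase in median life span of treated dying mice over untreated tumor-bearing mice; survivors counted beyond 60 days, 9 per group.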

Mus musculus [20] = test: Antitumor activity measured as % increase in life span, for iv administration of compound and sc inoculation of B16 melanoma.; remark: listed apart in the source
Mus musculus [21] = test: Antitumor activity measured as median survival time, for iv administration and sc inoculation of B16 melanoma.; remark: listed apart in the source

Cc1c2oc3c(C)c(OCC4CO4)cc(C(=O)N[C@@H]4C(=O)N[C@H](C(C)C)C(=O)N5CCC[C@H]5C(=O)N(C)CC(=O)N(C)[C@@H](C(C)C)C(=O)O[C@@H]4C)c3nc-2c(C(=O)N[C@@H]2C(=O)N[C@H](C(C)C)C(=O)N3CCC[C@H]3C(=O)N(C)CC(=O)N(C)[C@@H](C(C)C)C(=O)O[C@@H]2C)c(N)c1=O (stereo in doubt; 3b) [listing 1 of 2 here]
IC50 (L1210 [1]): 80 nM | IC50 (L1210 [2]): 24 nM

Cc1c2oc3c(C)c(OCC4CO4)cc(C(=O)N[C@@H]4C(=O)N[C@H](C(C)C)C(=O)N5CCC[C@H]5C(=O)N(C)CC(=O)N(C)[C@@H](C(C)C)C(=O)O[C@@H]4C)c3nc-2c(C(=O)N[C@@H]2C(=O)N[C@H](C(C)C)C(=O)N3CCC[C@H]3C(=O)N(C)CC(=O)N(C)[C@@H](C(C)C)C(=O)O[C@@H]2C)c(N)c1=O (stereo in doubt)
IC50 (L1210 [3]): 56.8 nM | MST (P388/ADR [4]): 43 days | ILS (P388/ADR [5]): 377% | MST (Mus musculus [6]): 53 days | IC50 (B16): 3.5 nM | Dose (Mus musculus [7]): 0.9 mg/kg | ILS (Mus musculus [8]): 74% | Dose (P388/ADR [9]): 0.8 mg/kg | ILS (Mus musculus [10]): 143% | IC50 (P388/ADR [11]): 135 nM | ILS (Mus musculus [12]): 60% | MST (Mus musculus [13]): 33 days

Cc1c2oc3c(C)c(OC[C@H]4CO4)cc(C(=O)N[C@@H]4C(=O)N[C@H](C(C)C)C(=O)N5CCC[C@H]5C(=O)N(C)CC(=O)N(C)[C@@H](C(C)C)C(=O)O[C@@H]4C)c3nc-2c(C(=O)N[C@@H]2C(=O)N[C@H](C(C)C)C(=O)N3CCC[C@H]3C(=O)N(C)CC(=O)N(C)[C@@H](C(C)C)C(=O)O[C@@H]2C)c(N)c1=O [listing 1 of 2 here]
IC50 (L1210 [1]): 60 nM

Cc1c2oc3c(C)c(OCC4CO4)cc(C(=O)N[C@@H]4C(=O)N[C@H](C(C)C)C(=O)N5CCC[C@H]5C(=O)N(C)CC(=O)N(C)[C@@H](C(C)C)C(=O)O[C@@H]4C)c3nc-2c(C(=O)N[C@@H]2C(=O)N[C@H](C(C)C)C(=O)N3CCC[C@H]3C(=O)N(C)CC(=O)N(C)[C@@H](C(C)C)C(=O)O[C@@H]2C)c(N)c1=O (stereo in doubt; 3b) [listing 2 of 2 here]
IC50 (L1210 [3]; Mus musculus, L1210): 28.7 nM | MST (Mus musculus [6]): 54 days | IC50 (B16; Mus musculus, B16): 2.5 nM | ILS (Mus musculus [14]): 64% | MST (P388/ADR [15]): 40 days | Dose (Mus musculus [7]): 0.6 mg/kg | ILS (Mus musculus [8]): 105% | Dose (P388/ADR [9]): 0.65 mg/kg | ILS (Mus musculus [10]): 186% | MST (Mus musculus [16]): 36 days | IC50 (P388/ADR [11]; Mus musculus, P388/ADR): 80 nM | ILS (P388/ADR [17]): 344% | Dose (Mus musculus [18]): 1 mg/kg | Dose (L1210 [19]): 0.05 mg/kg | ILS (Mus musculus [12]): 64% | MST (Mus musculus [13]): 39 days

Cc1c2oc3c(C)c(OC[C@H]4CO4)cc(C(=O)N[C@@H]4C(=O)N[C@H](C(C)C)C(=O)N5CCC[C@H]5C(=O)N(C)CC(=O)N(C)[C@@H](C(C)C)C(=O)O[C@@H]4C)c3nc-2c(C(=O)N[C@@H]2C(=O)N[C@H](C(C)C)C(=O)N3CCC[C@H]3C(=O)N(C)CC(=O)N(C)[C@@H](C(C)C)C(=O)O[C@@H]2C)c(N)c1=O [listing 2 of 2 here]
IC50 (L1210 [3]; Mus musculus, L1210): 23.1 nM | MST (P388/ADR [4]): 45 days | ILS (P388/ADR [5]): 400% | ILS (Mus musculus [20]): 70% | MST (Mus musculus [21]): 56 days | IC50 (B16; Mus musculus, B16): 2 nM | %ILS (Mus musculus [14]): 89% | Dose (Mus musculus [7]): 0.6 mg/kg | ILS (Mus musculus [8]): 105% | Dose (P388/ADR [9]): 0.3 mg/kg | ILS (Mus musculus [10]): 199% | MST (Mus musculus [16]): 41.5 days | IC50 (P388/ADR [11]; Mus musculus, P388/ADR): 40 nM | Dose (Mus musculus [18]): 1 mg/kg | Dose (L1210 [19]): 0.05 mg/kg | MST (Mus musculus [13]): 39 days
